One may read the IC50 as the concentration needed to halve the response being measured. Broadly, the inhibition is the relative decrease from the control value, in per cent. One may read the Kd as a measure of binding affinity in units of concentration.

For experiment [1], the system named is HCT-116. Briefly: Induction of apoptosis in human HCT116 cells incubated for 24 hrs by 7-AAD and annexin V staining-based flow cytometry. It is filed as functional, cell-based.
Experiment [2] deals with T1, DNA (cytosine-5)-methyltransferase 1 (Mus musculus, UniProt P13864). Briefly: Inhibition of N-terminal His6-tagged mouse DNMT1 (731 to 1602 residues) expressed in Escherichia coli BL21 (DE3) incubated for 15 mins before addition of [3H]-SAM and poly(dI-dC).poly(dI-dC) by liquid scintillation counting based radioactive methylation assay. The procedure, abridged: (§1)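 Enzyme was preincubated with compound for 15 min at room temperature, then reacted for 60 min at 37°C. Products were filter-captured, washed and counted by scintillation. IC50 came from a nonlinear dose-response fit; single-point tests used 50 µM.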
T1 sequence (P13864 whole entry, the tested form may be a part): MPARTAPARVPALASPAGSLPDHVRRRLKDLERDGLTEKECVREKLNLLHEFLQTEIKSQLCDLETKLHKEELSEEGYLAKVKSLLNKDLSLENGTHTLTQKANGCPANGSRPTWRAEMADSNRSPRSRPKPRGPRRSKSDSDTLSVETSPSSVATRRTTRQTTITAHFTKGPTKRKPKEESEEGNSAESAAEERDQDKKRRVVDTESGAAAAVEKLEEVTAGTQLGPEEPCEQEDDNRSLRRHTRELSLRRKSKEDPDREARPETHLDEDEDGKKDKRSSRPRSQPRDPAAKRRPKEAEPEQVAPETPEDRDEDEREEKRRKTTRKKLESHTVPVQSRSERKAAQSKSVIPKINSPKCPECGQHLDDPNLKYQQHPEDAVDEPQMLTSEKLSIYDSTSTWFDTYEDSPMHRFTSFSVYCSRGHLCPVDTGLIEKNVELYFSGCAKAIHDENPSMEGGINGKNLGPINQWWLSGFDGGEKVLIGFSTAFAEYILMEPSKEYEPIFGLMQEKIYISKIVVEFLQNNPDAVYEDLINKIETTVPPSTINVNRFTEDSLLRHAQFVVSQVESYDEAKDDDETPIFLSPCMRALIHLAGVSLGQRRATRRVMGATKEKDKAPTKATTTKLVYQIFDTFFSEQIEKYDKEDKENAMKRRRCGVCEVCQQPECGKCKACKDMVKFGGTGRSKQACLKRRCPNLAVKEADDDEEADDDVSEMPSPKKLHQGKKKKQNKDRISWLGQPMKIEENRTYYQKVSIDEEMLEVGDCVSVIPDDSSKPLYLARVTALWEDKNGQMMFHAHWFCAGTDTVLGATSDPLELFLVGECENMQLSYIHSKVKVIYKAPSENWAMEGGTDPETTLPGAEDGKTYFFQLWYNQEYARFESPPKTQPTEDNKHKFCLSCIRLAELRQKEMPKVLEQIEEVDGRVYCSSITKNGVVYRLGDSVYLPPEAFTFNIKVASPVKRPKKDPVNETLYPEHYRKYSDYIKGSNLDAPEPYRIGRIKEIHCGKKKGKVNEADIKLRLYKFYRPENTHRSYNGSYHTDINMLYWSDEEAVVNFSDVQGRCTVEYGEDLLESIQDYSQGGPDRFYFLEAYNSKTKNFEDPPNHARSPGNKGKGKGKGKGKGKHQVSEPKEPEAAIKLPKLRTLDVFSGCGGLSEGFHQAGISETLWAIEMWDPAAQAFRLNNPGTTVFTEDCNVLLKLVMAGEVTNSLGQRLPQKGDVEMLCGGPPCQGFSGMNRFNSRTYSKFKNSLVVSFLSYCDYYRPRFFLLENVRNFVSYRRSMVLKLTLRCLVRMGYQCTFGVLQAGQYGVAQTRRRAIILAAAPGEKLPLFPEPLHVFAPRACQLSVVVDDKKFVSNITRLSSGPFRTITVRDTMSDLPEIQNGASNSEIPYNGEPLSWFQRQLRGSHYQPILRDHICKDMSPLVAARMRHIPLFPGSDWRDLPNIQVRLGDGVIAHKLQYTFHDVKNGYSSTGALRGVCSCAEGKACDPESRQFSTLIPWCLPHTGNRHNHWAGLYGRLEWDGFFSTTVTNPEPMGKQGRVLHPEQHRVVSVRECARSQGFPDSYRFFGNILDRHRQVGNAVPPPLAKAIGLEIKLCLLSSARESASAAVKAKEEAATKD

Experiment [3] in a line: Binding affinity to DNA (unknown origin) at 0.0625 to 0.5 mM by ethidium bromide dye based agarose gel electrophoresis method.
In experiment [4] the target is DNA (cytosine-5)-methyltransferase 1 (Mus musculus) (UniProt P13864). Briefly: Inhibition of N-terminal His6-tagged mouse DNMT1 (731 to 1602 residues) expressed in Escherichia coli BL21 (DE3) at 50 uM incubated for 15 mins before addition of [3H]-SAM and poly(dI-dC).poly(dI-dC) by liquid scintillation counting based radioactive methylation assay. The procedure, abridged:
as §1

The target is the same in experiment [5]. Briefly: (§2) Binding affinity to N-terminal His6-tagged mouse DNMT1 (731 to 1602 residues) expressed in Escherichia coli BL21 (DE3) by SPR assay. The procedure, abridged: (§3)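 Measured by SPR at 25°C. Purified mouse DNMT1 was amine-coupled to a CM5 chip in 10 mM sodium acetate pH 5.0 and equilibrated overnight in HBS-EP (10 mM HEPES pH 7.4, 150 mM NaCl, 3 mM EDTA, 0.05% P20, 0.1% DMSO). Serially diluted compounds were injected with 120 s contact and 120 s dissociation, and KD was derived by the instrument evaluation software.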
(Surface plasmon resonance follows binding to a sensor surface in real time, without labels.)

The target of experiment [6] is T1, DNA (cytosine-5)-methyltransferase 1. Described as §2. In outline: as §3
In experiment [7] the test system is HCT-116. Briefly: Induction of apoptosis in human HCT116 cells assessed as viable cells at 0.75 uM incubated for 24 hrs by 7-AAD and annexin V staining-based flow cytometry (reference value: 92.2%). It counts as functional. The following applies: HCT-116, 24 h, read-out: Activity. In general terms: In flow cytometry, cells or beads pass a laser one at a time.

The subject of experiment [8] is HCT-116. Briefly: Induction of apoptosis in human HCT116 cells assessed as early apoptotic cells level at 0.75 uM incubated for 24 hrs by 7-AAD and annexin V staining-based flow cytometry (reference value: 4%). It is filed as functional.
The test system of experiment [9] is HCT-116. Briefly: Induction of apoptosis in human HCT116 cells assessed as late apoptotic cells level at 0.75 uM incubated for 24 hrs by 7-AAD and annexin V staining-based flow cytometry (reference value: 3.1%). It counts as functional.
Experiment [10] concerns HCT-116. Briefly: Induction of apoptosis in human HCT116 cells assessed as necrotic cells level at 0.75 uM incubated for 24 hrs by 7-AAD and annexin V staining-based flow cytometry (reference value: 0.7%). It is filed as functional.
Experiment [11] relates to HCT-116. Briefly: Induction of apoptosis in human HCT116 cells assessed as viable cells at 1.5 uM incubated for 24 hrs by 7-AAD and annexin V staining-based flow cytometry (reference value: 92.2%). It is filed as functional. The following applies: HCT-116, 24 h, read-out: Activity.
Experiment [12] concerns HCT-116. Briefly: Induction of apoptosis in human HCT116 cells assessed as early apoptotic cells level at 1.5 uM incubated for 24 hrs by 7-AAD and annexin V staining-based flow cytometry (reference value: 4%). It is filed as functional.
The subject of experiment [13] is HCT-116. Briefly: Induction of apoptosis in human HCT116 cells assessed as late apoptotic cells level at 1.5 uM incubated for 24 hrs by 7-AAD and annexin V staining-based flow cytometry (reference value: 3.1%). It is filed as functional.
For experiment [14], the system named is HCT-116. Briefly: Induction of apoptosis in human HCT116 cells assessed as necrotic cells level at 1.5 uM incubated for 24 hrs by 7-AAD and annexin V staining-based flow cytometry (reference value: 0.7%). It is filed as functional.
In experiment [15] the test system is HCT-116. Briefly: Induction of apoptosis in human HCT116 cells assessed as viable cells at 3 uM incubated for 24 hrs by 7-AAD and annexin V staining-based flow cytometry (reference value: 92.2%). It is filed as functional. The following applies: HCT-116, 24 h, read-out: Activity.
The subject of experiment [16] is HCT-116. Briefly: Induction of apoptosis in human HCT116 cells assessed as early apoptotic cells level at 3 uM incubated for 24 hrs by 7-AAD and annexin V staining-based flow cytometry (reference value: 4%). It counts as functional.
Experiment [17] deals with HCT-116. Briefly: Induction of apoptosis in human HCT116 cells assessed as late apoptotic cells level at 3 uM incubated for 24 hrs by 7-AAD and annexin V staining-based flow cytometry (reference value: 3.1%). It counts as functional.
For experiment [18], the system named is HCT-116. Briefly: Induction of apoptosis in human HCT116 cells assessed as necrotic cells level at 3 uM incubated for 24 hrs by 7-AAD and annexin V staining-based flow cytometry (reference value: 0.7%). It counts as functional.

Structures are written as SMILES. The source made the active and inactive calls. No cut-off for these calls is given here.

Chain of DNA (cytosine-5)-methyltransferase 1 (Mus musculus) (P13864 whole entry, the tested form may be a part): as above

As for `CC(C)NCC(O)COC(Cn1c2ccccc2c2ccccc21)Cn1c2ccccc2c2ccccc21` (racemic), the Activity result was “Dose-dependent effect” in experiment [1]; “Dose-dependent effect” in [5]; 4.6% in experiment [8]; 4% in experiment [9]; 0.3% in experiment [10]; 12.5% in experiment [12]. The Activity was determined as 10.8% in experiment [13]; 0.7% in experiment [14]; 42.7% in [16]; 27.2% in experiment [17]; 2.6% in experiment [18]. In addition, the IC50 in experiment [2] came to 1.7 µM. For the same compound, the result in experiment [3] was inactive. Further, the inhibition in [4] stood at 102%. The compound further showed a Kd in experiment [6] of 0.91 µM. The viability at 0.75 µM in experiment [7] is 91.1%. In addition, the viability at 1.5 µM in experiment [11] was found to be 76%. In addition, the viability at 3 µM in [15] is 27.5%.
